Reference: ChEMBL document CHEMBL3352338, “Development and biological evaluation of potent and selective c-KIT(D816V) inhibitors” (J Med Chem, 2014)
Active and inactive are the calls of the source. No cut-off for these calls is given here.

Legend:
[1] = target: Mast/stem cell growth factor receptor Kit (Homo sapiens, UniProt P10721, D816V); experiment: Inhibition of c-KIT D816V mutant (unknown origin)
[2] = target: Phosphatidylinositol 4,5-bisphosphate 3-kinase catalytic subunit alpha isoform (Homo sapiens, UniProt P42336); experiment: Inhibition of PI3Kalpha (unknown origin)
Chain of Phosphatidylinositol 4,5-bisphosphate 3-kinase catalytic subunit alpha isoform (P42336 whole entry, canonical isoform): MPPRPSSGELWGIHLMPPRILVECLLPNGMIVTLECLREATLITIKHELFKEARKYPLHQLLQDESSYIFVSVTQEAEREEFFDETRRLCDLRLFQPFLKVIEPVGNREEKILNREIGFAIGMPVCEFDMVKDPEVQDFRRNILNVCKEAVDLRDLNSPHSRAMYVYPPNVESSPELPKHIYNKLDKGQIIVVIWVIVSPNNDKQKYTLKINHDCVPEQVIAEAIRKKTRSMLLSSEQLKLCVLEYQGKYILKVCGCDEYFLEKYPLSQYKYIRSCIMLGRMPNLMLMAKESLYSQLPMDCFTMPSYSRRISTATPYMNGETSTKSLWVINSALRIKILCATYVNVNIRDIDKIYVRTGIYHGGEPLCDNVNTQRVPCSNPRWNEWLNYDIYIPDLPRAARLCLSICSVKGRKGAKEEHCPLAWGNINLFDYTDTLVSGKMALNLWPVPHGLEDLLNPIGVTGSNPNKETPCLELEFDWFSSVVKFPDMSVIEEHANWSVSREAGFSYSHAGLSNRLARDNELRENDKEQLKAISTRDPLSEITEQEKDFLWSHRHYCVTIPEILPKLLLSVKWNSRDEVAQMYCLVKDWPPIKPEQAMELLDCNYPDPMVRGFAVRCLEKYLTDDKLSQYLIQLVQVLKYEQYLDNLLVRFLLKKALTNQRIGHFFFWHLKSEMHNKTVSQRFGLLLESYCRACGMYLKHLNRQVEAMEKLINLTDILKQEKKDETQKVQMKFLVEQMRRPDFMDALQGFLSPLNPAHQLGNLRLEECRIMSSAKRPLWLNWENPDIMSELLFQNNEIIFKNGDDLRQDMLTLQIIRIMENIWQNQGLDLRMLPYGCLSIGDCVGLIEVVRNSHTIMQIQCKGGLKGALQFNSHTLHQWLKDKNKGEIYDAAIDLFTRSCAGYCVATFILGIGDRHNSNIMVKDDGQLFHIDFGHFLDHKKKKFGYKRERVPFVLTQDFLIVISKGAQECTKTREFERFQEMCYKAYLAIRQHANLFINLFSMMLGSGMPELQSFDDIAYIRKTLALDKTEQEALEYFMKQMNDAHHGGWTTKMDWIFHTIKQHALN

[3] = target: Mast/stem cell growth factor receptor Kit (Homo sapiens, UniProt P10721); experiment: Inhibition of wild type c-KIT (unknown origin)
Chain of Mast/stem cell growth factor receptor Kit (Homo sapiens, UniProt P10721) (P10721 whole entry): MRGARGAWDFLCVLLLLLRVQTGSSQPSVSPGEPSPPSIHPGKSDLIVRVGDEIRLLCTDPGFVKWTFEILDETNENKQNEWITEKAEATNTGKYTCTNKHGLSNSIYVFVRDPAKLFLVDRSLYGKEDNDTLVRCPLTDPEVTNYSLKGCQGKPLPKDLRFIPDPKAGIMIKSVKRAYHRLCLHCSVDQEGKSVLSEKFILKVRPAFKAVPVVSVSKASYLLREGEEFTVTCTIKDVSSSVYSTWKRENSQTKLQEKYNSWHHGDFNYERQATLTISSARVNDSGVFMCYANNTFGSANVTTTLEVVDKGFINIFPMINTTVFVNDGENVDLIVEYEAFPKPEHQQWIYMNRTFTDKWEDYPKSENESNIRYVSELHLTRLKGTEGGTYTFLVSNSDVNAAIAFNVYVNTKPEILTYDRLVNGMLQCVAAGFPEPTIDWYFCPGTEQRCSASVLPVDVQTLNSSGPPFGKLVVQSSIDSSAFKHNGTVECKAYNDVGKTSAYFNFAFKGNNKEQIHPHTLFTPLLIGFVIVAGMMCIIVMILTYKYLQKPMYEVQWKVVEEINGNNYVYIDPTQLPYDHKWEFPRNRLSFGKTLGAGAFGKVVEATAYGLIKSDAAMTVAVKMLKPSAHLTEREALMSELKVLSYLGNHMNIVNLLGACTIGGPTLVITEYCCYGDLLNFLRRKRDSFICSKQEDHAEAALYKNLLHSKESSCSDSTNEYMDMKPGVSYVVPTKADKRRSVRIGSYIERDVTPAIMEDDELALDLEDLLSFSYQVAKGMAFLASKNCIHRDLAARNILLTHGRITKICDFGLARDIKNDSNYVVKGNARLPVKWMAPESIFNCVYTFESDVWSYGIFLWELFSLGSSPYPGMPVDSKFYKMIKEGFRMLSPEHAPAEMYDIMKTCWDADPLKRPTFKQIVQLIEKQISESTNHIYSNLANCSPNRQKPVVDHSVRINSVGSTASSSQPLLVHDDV

[4] = Antiproliferative activity against human HMC-1.2 cells carrying V560G, D816V mutant assessed as cell growth inhibition by MTT assay; assay type: functional, cell-based
Method in brief: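 Cell viability by MTT assay in imatinib-resistant HMC-1.2 human mast cells (V560G, D816V), 48 h exposure across a range of concentrations.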

[5] = target: Signal transducer and activator of transcription 3 (Homo sapiens) (UniProt P40763); experiment: Inhibition of STAT3 phosphorylation in imatinib-resistant human HMC-1.2 cells at 5 uM after 1 hr by Western immunoblotting analysis
Chain of Signal transducer and activator of transcription 3 (Homo sapiens) (P40763 whole entry): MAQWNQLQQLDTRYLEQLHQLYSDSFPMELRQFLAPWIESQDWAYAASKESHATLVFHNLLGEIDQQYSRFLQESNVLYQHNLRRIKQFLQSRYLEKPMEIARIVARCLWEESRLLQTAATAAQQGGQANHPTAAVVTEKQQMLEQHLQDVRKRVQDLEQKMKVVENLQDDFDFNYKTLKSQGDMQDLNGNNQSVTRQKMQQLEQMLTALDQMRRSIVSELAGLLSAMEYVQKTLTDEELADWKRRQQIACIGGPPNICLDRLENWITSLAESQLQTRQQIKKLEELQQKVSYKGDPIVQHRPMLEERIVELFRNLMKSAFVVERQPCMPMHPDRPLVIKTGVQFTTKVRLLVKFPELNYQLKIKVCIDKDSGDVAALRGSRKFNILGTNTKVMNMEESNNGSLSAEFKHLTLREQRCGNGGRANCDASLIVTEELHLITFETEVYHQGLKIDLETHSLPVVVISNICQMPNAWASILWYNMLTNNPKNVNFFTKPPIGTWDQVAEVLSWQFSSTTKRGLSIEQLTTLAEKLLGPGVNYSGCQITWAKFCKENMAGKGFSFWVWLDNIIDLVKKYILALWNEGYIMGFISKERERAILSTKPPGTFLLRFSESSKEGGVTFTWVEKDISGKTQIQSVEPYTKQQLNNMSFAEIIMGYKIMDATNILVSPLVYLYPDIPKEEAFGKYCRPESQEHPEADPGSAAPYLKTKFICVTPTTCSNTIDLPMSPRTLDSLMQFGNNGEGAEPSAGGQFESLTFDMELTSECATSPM

Chain of Mast/stem cell growth factor receptor Kit (Homo sapiens, UniProt P10721, D816V) (P10721 26-976 D816V limits assumed): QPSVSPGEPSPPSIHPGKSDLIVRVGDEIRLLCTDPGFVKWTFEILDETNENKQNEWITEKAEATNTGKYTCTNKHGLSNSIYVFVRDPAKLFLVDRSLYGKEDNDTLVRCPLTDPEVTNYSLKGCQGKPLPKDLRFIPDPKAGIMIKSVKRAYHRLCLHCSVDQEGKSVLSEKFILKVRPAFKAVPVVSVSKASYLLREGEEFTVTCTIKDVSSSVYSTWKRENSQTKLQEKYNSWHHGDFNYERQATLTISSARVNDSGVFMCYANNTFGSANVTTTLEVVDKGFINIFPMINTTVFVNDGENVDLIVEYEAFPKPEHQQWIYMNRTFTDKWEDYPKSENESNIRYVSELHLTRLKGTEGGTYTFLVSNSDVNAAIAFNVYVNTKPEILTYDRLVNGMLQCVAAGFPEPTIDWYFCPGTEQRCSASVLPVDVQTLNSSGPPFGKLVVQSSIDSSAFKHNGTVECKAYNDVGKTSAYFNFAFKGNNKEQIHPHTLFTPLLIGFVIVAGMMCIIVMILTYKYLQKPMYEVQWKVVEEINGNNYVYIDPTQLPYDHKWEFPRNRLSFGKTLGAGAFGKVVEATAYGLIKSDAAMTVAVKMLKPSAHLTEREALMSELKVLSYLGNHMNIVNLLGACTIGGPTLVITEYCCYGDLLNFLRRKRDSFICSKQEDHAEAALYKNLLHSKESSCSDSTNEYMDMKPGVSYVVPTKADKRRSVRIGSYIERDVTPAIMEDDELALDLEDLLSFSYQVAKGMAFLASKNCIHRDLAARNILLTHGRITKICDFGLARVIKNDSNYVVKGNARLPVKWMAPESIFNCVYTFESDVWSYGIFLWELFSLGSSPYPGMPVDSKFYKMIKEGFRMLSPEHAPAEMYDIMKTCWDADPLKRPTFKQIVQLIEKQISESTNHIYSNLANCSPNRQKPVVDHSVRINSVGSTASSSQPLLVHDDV

| IC50 [1] [nM] | IC50 [2] [nM] | IC50 [3] [nM] | inhibition [5] | SMILES | IC50 [4] [nM] |
| --- | --- | --- | --- | --- | --- |
| > 10000 |  |  |  | Cc1ccc(-c2c[nH]c3ncc(-c4cccc(N)c4)cc23)cc1 |  |
| 10.8 | 1450 |  |  | COc1ccc(-c2c[nH]c3ncc(-c4cncc(N)c4)cc23)cc1OC |  |
| 24.6 |  | > 10000 |  | COc1ccc(-c2c[nH]c3ncc(-c4ccc(C)c(N)c4)cc23)cc1OC | 1430 |
| 72.8 | > 10000 |  |  | COc1ccc(-c2c[nH]c3ncc(-c4ccc(F)cc4)cc23)cc1OC |  |
| 28.7 |  | 1520 |  | COc1cccc(-c2cnc3[nH]cc(-c4ccc(OC)c(OC)c4)c3c2)c1 |  |
| 104 |  |  |  | COc1ccc(-c2c[nH]c3ncc(-c4cccc(N)c4)cc23)cc1F |  |
| 63.8 | > 10000 | > 10000 |  | COc1ccc(-c2c[nH]c3ncc(-c4cccc(C#N)c4)cc23)cc1OC |  |
| 76.7 |  |  |  | Nc1cccc(-c2cnc3[nH]cc(-c4cccc(N)c4)c3c2)c1 |  |
| 60.1 | > 10000 | 3330 |  | COc1ccc(-c2c[nH]c3ncc(-c4cccnc4)cc23)cc1OC |  |
| 2260 |  |  |  | Nc1cccc(-c2cnc3[nH]cc(-c4ccc(Cl)cc4)c3c2)c1 |  |
| 13.9 |  | 8540 |  | COc1ccc(-c2c[nH]c3ncc(-c4ccc(OCCN5CCOCC5)c(N)c4)cc23)cc1OC |  |
| 457 | > 10000 |  |  | COc1ccc(-c2c[nH]c3ncc(-c4ccc(Cl)cc4)cc23)cc1OC |  |
| 320 |  |  |  | COc1cc(OC)cc(-c2c[nH]c3ncc(-c4cccc(N)c4)cc23)c1 |  |
|  |  |  |  | Cc1ccc(NC(=O)c2ccc(CN3CCN(C)CC3)cc2)cc1Nc1nccc(-c2cccnc2)n1 [IMATINIB] | 17000 |
| 32.1 | 9700 |  |  | COc1ccc(-c2c[nH]c3ncc(-c4ccncc4)cc23)cc1OC |  |
| 785 | > 10000 |  |  | COc1ccc(-c2c[nH]c3ncc(-c4ccccc4C)cc23)cc1OC |  |
| 102 | > 10000 |  |  | COc1ccc(-c2c[nH]c3ncc(-c4cc(F)cc(F)c4)cc23)cc1OC |  |
| 9.1 |  | 56.8 |  | COc1ccc(-c2c[nH]c3ncc(-c4ccc(N)cc4)cc23)cc1OC |  |
| 67.8 |  | 1290 |  | COc1ccc(-c2c[nH]c3ncc(-c4cnc(N)nc4)cc23)cc1OC |  |
| 6.3 | > 10000 | 1060 |  | COc1ccc(-c2c[nH]c3ncc(-c4cccc(N)c4)cc23)cc1OC | 1680 |

| IC50 [1] [nM] | IC50 [2] [nM] | IC50 [3] [nM] | inhibition [5] | SMILES | IC50 [4] [nM] |
| --- | --- | --- | --- | --- | --- |
| 48.8 |  | 10800 |  | COc1ccc(-c2c[nH]c3ncc(-c4ccc5c(c4)OCO5)cc23)cc1OC |  |
| 26.2 |  | > 10000 |  | COc1cc(N)cc(-c2cnc3[nH]cc(-c4ccc(OC)c(OC)c4)c3c2)c1 |  |
| 1420 |  |  |  | Nc1cccc(-c2cnc3[nH]cc(-c4ccccc4N)c3c2)c1 |  |
| 135 | > 10000 |  |  | COc1ccc(-c2c[nH]c3ncc(-c4ccccc4)cc23)cc1OC |  |
| 29.2 |  | 5460 |  | COc1ccc(-c2cnc3[nH]cc(-c4ccc(OC)c(OC)c4)c3c2)c(OC)c1 |  |
| 670 |  |  |  | COc1cccc(-c2c[nH]c3ncc(-c4cccc(N)c4)cc23)c1 |  |
| 520 | > 10000 |  |  | COc1ccc(-c2c[nH]c3ncc(-c4cccc(F)c4)cc23)cc1OC |  |
| 29.2 | > 10000 |  |  | COc1ccc(-c2c[nH]c3ncc(-c4cccc(N(C)C)c4)cc23)cc1OC |  |
| 65.1 |  | 1160 |  | COc1ccc(-c2c[nH]c3ncc(-c4cccc(NC(C)=O)c4)cc23)cc1OC |  |
|  |  |  |  | Cc1ccc(C(=O)Nc2ccc(CN3CCN(C)CC3)c(C(F)(F)F)c2)cc1C#Cc1cnc2cccnn12 [PONATINIB] | 350 |
| 32.1 | > 10000 | 371 |  | COc1ccc(-c2cnc3[nH]cc(-c4ccc(OC)c(OC)c4)c3c2)cc1 |  |
| 1330 | > 10000 |  |  | COc1ccc(-c2c[nH]c3ncc(-c4ccccc4N)cc23)cc1OC |  |
| 261 | > 10000 |  |  | COc1ccc(-c2c[nH]c3ncc(-c4cccc(C)c4)cc23)cc1OC |  |
| 571 | > 10000 | > 10000 |  | COc1ccc(-c2c[nH]c3ncc(-c4ccc(C)cc4)cc23)cc1OC |  |
| 426 | > 10000 |  |  | COc1ccc(-c2c[nH]c3ncc(-c4ccc(C#N)cc4)cc23)cc1OC |  |
|  |  |  |  | Cc1nc(Nc2ncc(C(=O)Nc3c(C)cccc3Cl)s2)cc(N2CCN(CCO)CC2)n1 [DASATINIB] | 820 |
| 398 |  |  |  | COc1ccc(-c2c[nH]c3ncc(-c4cccc(N)c4)cc23)cc1 |  |
| 346 |  |  | Active | COc1ccc(-c2c[nH]c3ncc(-c4cncc(NS(=O)(=O)c5ccccc5)c4)cc23)cc1OC |  |
| 126 |  |  |  | COc1ccc(-c2c[nH]c3ncc(-c4cccc(NS(=O)(=O)c5ccccc5)c4)cc23)cc1OC |  |
